In one assay the test system is Bacillus subtilis. Kind of assay: Antibacterial activity against Bacillus subtilis MB964 assessed as growth inhibition. The assay is classed as functional. In a few lines: (§1)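 MIC (µg/mL) by in vitro growth inhibition in an assay system at pH 7.4. Tetracycline was run routinely to check medium, incubation conditions and inoculum virility.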
The subject of assay [1] is Pseudomonas aeruginosa. Kind of assay: Antibacterial activity against Pseudomonas aeruginosa MB2245 assessed as growth inhibition. In kind it is functional. In a few lines:
as §1

Assay [2] relates to Staphylococcus aureus. Kind of assay: Antibacterial activity against Staphylococcus aureus MB108 assessed as growth inhibition. The assay is classed as functional. The gist of the method: as §1
In assay [3] the test system is Pseudomonas aeruginosa. Kind of assay: Antibacterial activity against Pseudomonas aeruginosa MB418 assessed as growth inhibition. In kind it is functional. The gist of the method: as §1
Assay [4] concerns Bordetella bronchiseptica. Kind of assay: Antibacterial activity against Bordetella bronchiseptica MB3551 assessed as growth inhibition. In kind it is functional. The gist of the method:
as §1

Assay [5] deals with Corynebacterium pseudodiphtheriticum. Kind of assay: Antibacterial activity against Corynebacterium pseudodiphtheriticum assessed as growth inhibition at 2 to 8 ug/mL. The assay is classed as functional, organism-based.
Another assay relates to Pasteurella multocida. Kind of assay: Antibacterial activity against Pasteurella multocida MB7 assessed as growth inhibition at 2 to 8 ug/mL. The assay is classed as functional, organism-based.
Another assay concerns Escherichia coli. Kind of assay: Antibacterial activity against Escherichia coli MB2884 assessed as growth inhibition. The assay is classed as functional. In a few lines: as §1
In the next assay the test system is Salmonella. Kind of assay: Antibacterial activity against Salmonella schottmuelleri MB2837 assessed as growth inhibition. In kind it is functional. In a few lines: as §1
Assay [6] has as its system Bordetella bronchiseptica. Kind of assay: Antibacterial activity against Bordetella bronchiseptica MB905 assessed as growth inhibition. In kind it is functional. In a few lines:
as §1

Another assay relates to Streptococcus pyogenes. Kind of assay: Antibacterial activity against Streptococcus pyogenes assessed as growth inhibition at 2 to 8 ug/mL. The assay is classed as functional, organism-based.
Assay [7] has as its system Staphylococcus aureus. Kind of assay: Antibacterial activity against Staphylococcus aureus MB2865 assessed as growth inhibition. The assay is classed as functional. The gist of the method: as §1
A further assay relates to Klebsiella aerogenes. Kind of assay: Antibacterial activity against Klebsiella aerogenes MB1503 assessed as growth inhibition. The assay is classed as functional. In a few lines: as §1
In another assay the test system is Proteus vulgaris. Kind of assay: Antibacterial activity against Proteus vulgaris MB838 assessed as growth inhibition at 200 ug/mL. In kind it is functional, organism-based.

Each structure is given as a SMILES string. Calls of active or inactive are those of the source. The rule behind the calls is not given here.

Experimental findings from ChEMBL document CHEMBL3243989, “Antibacterial N-[omega, omega'-bis(alicyclic and aryl)-sec-alkyl]poly(methylene)triamine and -tetramine hydrochloride salts” (J Med Chem, 1979) are described below.

As usually defined, the MIC is the lowest concentration found to suppress growth.

Consider `Cl.NCCCNCCCNC(CCC1CCCCC1)CCC1CCCCC1`, for which the MIC was determined as 2 µg/mL with Bacillus subtilis; 15 µg/mL in the assay on Pseudomonas aeruginosa [1]; 2 µg/mL with Staphylococcus aureus [2]; 30 µg/mL in the assay with Pseudomonas aeruginosa [3]; 2 µg/mL in assay [4]; 15 µg/mL in the assay on Escherichia coli. Also, the MIC with Salmonella is 2 µg/mL; in assay [6], 2 µg/mL; in the assay with Staphylococcus aureus [7], 10 µg/mL; in the assay on Klebsiella aerogenes, 6 µg/mL. Further, the “growth inhibition (GI)” value (in assay [5]; in the assay on Proteus vulgaris) was “inactive” throughout. Moreover, the “growth inhibition (GI)” value in the assay on Pasteurella multocida and in the assay with Streptococcus pyogenes was “Active” throughout.
Turning to `CC1(C)C2CCC(C2)C1CCC(CCC1C2CCC(C2)C1(C)C)NCCN(CCN)CCN.Cl` (centres undefined), the MIC with Bacillus subtilis came to 4 µg/mL; in the assay on Pseudomonas aeruginosa [1], 8 µg/mL; with Staphylococcus aureus [2], 4 µg/mL; in the assay on Pseudomonas aeruginosa [3], 50 µg/mL; in assay [4], 4 µg/mL; with Escherichia coli it was 8 µg/mL. Moreover, the MIC in the assay with Salmonella turned out to be 4 µg/mL; in assay [6] it was 4 µg/mL; with Staphylococcus aureus [7] it was 8 µg/mL; in the assay on Klebsiella aerogenes, 8 µg/mL. Besides, the “growth inhibition (GI)” value (in [5]; in the assay on Proteus vulgaris) was “inactive” each time. Further, the “growth inhibition (GI)” value in the assay with Pasteurella multocida and in the assay with Streptococcus pyogenes was “Active” in each case.
Turning to `Cl.NCCCNCCCNC(CCC1CCCC1)CCC1CCCC1`, the MIC came out at 6 µg/mL in the assay on Bacillus subtilis; 30 µg/mL in the assay on Pseudomonas aeruginosa [1]; 20 µg/mL in the assay with Staphylococcus aureus [2]; 60 µg/mL in the assay with Pseudomonas aeruginosa [3]; 4 µg/mL in [4]; 30 µg/mL with Escherichia coli. In addition, the MIC with Salmonella is 8 µg/mL; in assay [6], 4 µg/mL; with Staphylococcus aureus [7], 15 µg/mL; in the assay on Klebsiella aerogenes, 15 µg/mL. In addition, the “growth inhibition (GI)” value (in assay [5]; with Proteus vulgaris) was “inactive” in each case. In addition, the “growth inhibition (GI)” value in the assay on Pasteurella multocida and with Streptococcus pyogenes was “Active” each time.
Take `Cl.NCCNCCNCCNC(CCC1CCCCC1)CCC1CCCCC1`: the MIC in the assay with Bacillus subtilis stood at 6 µg/mL; in the assay with Pseudomonas aeruginosa [1], 30 µg/mL; with Staphylococcus aureus [2] it was 6 µg/mL; in the assay on Pseudomonas aeruginosa [3] it was 40 µg/mL; in assay [4], 4 µg/mL; in the assay on Escherichia coli, 20 µg/mL. Besides, the MIC in the assay with Salmonella came out at 4 µg/mL; in assay [6] it was 6 µg/mL; with Staphylococcus aureus [7], 30 µg/mL; with Klebsiella aerogenes, 15 µg/mL. The “growth inhibition (GI)” value (in [5]; in the assay with Proteus vulgaris) was “inactive” each time. The “growth inhibition (GI)” value in the assay on Pasteurella multocida and in the assay on Streptococcus pyogenes was “Active” each time.
Regarding `CC(C)c1ccc(CCCC(CCCc2ccc(C(C)C)cc2)NCCNCCNCCN)cc1.Cl`, the MIC in the assay on Bacillus subtilis worked out at 4 µg/mL; in the assay with Pseudomonas aeruginosa [1] it was 80 µg/mL; in the assay on Staphylococcus aureus [2], 6 µg/mL; with Pseudomonas aeruginosa [3] it was 8 µg/mL; in assay [4], 30 µg/mL; in the assay on Escherichia coli it was 15 µg/mL. Besides, the MIC in the assay with Salmonella was found to be 10 µg/mL; in [6], 30 µg/mL; in the assay with Staphylococcus aureus [7] it was 20 µg/mL; with Klebsiella aerogenes, 60 µg/mL. The “growth inhibition (GI)” value (in assay [5]; with Proteus vulgaris) was “inactive” throughout. Besides, the “growth inhibition (GI)” value in the assay on Pasteurella multocida and in the assay on Streptococcus pyogenes was “Active” throughout.
Regarding `Cl.NCCNCCNC(CCC1CCCCC1)CCC1CCCCC1`, the MIC was found to be 4 µg/mL with Bacillus subtilis; 100 µg/mL in the assay on Pseudomonas aeruginosa [1]; 4 µg/mL in the assay on Staphylococcus aureus [2]; 100 µg/mL in the assay on Pseudomonas aeruginosa [3]; 4 µg/mL in [4]; 10 µg/mL in the assay with Escherichia coli. For the same compound, the MIC in the assay on Salmonella was 2 µg/mL; in [6] it was 4 µg/mL; in the assay on Staphylococcus aureus [7] it was 15 µg/mL; in the assay on Klebsiella aerogenes, 8 µg/mL. Further, the “growth inhibition (GI)” value (in assay [5]; with Proteus vulgaris) was “inactive” in each case. The “growth inhibition (GI)” value in the assay with Pasteurella multocida and in the assay on Streptococcus pyogenes was “Active” throughout.
With `CC(C)(C)c1ccc(CCCC(CCCc2ccc(C(C)(C)C)cc2)NCCNCCNCCN)cc1.Cl`, the MIC with Bacillus subtilis was 15 µg/mL; with Pseudomonas aeruginosa [1], 100 µg/mL; in the assay on Staphylococcus aureus [2] it was 20 µg/mL; with Pseudomonas aeruginosa [3], 100 µg/mL; in assay [4] it was 60 µg/mL; in the assay on Escherichia coli, 60 µg/mL. The MIC turned out to be 8 µg/mL in the assay with Salmonella, 8 µg/mL in [6], 30 µg/mL in the assay on Staphylococcus aureus [7] and 50 µg/mL with Klebsiella aerogenes. The “growth inhibition (GI)” value (in assay [5]; with Proteus vulgaris) was “inactive” in each case. Further, the “growth inhibition (GI)” value with Pasteurella multocida and in the assay with Streptococcus pyogenes was “Active” in each case.
On to `Cc1ccc(C(C)(C)C)cc1CCCC(CCCc1cc(C(C)(C)C)ccc1C)NCCNCCNCCN.Cl`, for which the MIC amounted to 4 µg/mL in the assay with Bacillus subtilis; 80 µg/mL in the assay on Pseudomonas aeruginosa [1]; 15 µg/mL in the assay with Staphylococcus aureus [2]; 50 µg/mL with Pseudomonas aeruginosa [3]; 10 µg/mL in [4]; 60 µg/mL in the assay on Escherichia coli. The MIC amounted to 10 µg/mL with Salmonella, 15 µg/mL in assay [6], 60 µg/mL in the assay on Staphylococcus aureus [7] and 10 µg/mL with Klebsiella aerogenes. Further, the “growth inhibition (GI)” value (in assay [5]; with Proteus vulgaris) was “inactive” in each case. The “growth inhibition (GI)” value with Pasteurella multocida and in the assay on Streptococcus pyogenes was “Active” throughout.
As for `CC(C)c1ccc(CCCC(CCCc2ccc(C(C)C)cc2)NCCCNCCCN)cc1.Cl`, the MIC with Bacillus subtilis stood at 6 µg/mL; in the assay on Pseudomonas aeruginosa [1], 40 µg/mL; in the assay on Staphylococcus aureus [2], 20 µg/mL; with Pseudomonas aeruginosa [3], 15 µg/mL; in [4] it was 10 µg/mL; in the assay with Escherichia coli, 40 µg/mL. In addition, the MIC was found to be 10 µg/mL in the assay with Salmonella, 10 µg/mL in assay [6], 20 µg/mL with Staphylococcus aureus [7] and 20 µg/mL in the assay with Klebsiella aerogenes. In addition, the “growth inhibition (GI)” value (in assay [5]; in the assay on Proteus vulgaris) was “inactive” each time. The “growth inhibition (GI)” value with Pasteurella multocida and with Streptococcus pyogenes was “Active” throughout.
In the case of `CC(C)c1ccc(CCC(CCc2ccc(C(C)C)cc2)NCCCNCCCN)cc1.Cl`, the MIC in the assay with Bacillus subtilis turned out to be 4 µg/mL; in the assay with Pseudomonas aeruginosa [1] it was 10 µg/mL; with Staphylococcus aureus [2], 8 µg/mL; in the assay with Pseudomonas aeruginosa [3] it was 10 µg/mL; in assay [4], 4 µg/mL; in the assay with Escherichia coli, 8 µg/mL. Also, the MIC in the assay on Salmonella was found to be 4 µg/mL; in [6], 4 µg/mL; in the assay with Staphylococcus aureus [7], 8 µg/mL. Also, the “growth inhibition (GI)” value (in assay [5]; in the assay on Proteus vulgaris) was “inactive” each time. The “growth inhibition (GI)” value with Pasteurella multocida and with Streptococcus pyogenes was “Active” throughout.
Take `Cl.NCCCNCC(O)CNC(CCC1CCCCC1)CCC1CCCCC1` (centres undefined): the MIC in the assay on Bacillus subtilis worked out at 4 µg/mL; in the assay with Pseudomonas aeruginosa [1] it was 8 µg/mL; with Staphylococcus aureus [2], 8 µg/mL; with Pseudomonas aeruginosa [3], 20 µg/mL; in assay [4], 4 µg/mL; in the assay with Escherichia coli, 8 µg/mL. Further, the MIC in the assay on Salmonella amounted to 4 µg/mL; in assay [6], 4 µg/mL; with Staphylococcus aureus [7], 15 µg/mL; in the assay with Klebsiella aerogenes, 6 µg/mL.
